As usually defined, the EC50 is the concentration that produces a half-maximal response. One may read the Ki as a dissociation constant, usually derived from enzyme kinetics or from competition with a known ligand. In general, Cmax refers to the maximum level reached in the sampled fluid or tissue.

Data set [1] has as its system Hepatitis C virus. The data set can be described thus: Antiviral activity against Hepatitis C virus containing NS3/4a ps33 sequence by transient cell-base protease activity. The data set is classed as functional, organism-based, Hepacivirus hominis. The procedure, abridged: (§1)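 Transient cell-based phenotype assay of protease activity, using NS3/4A sequences cloned from plasma of HCV-infected patients. EC50s were determined.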

The subject of data set [2] is Hepatitis C virus. The data set can be described thus: Inhibition of Hepatitis C virus genotype 1b NS3/4A protease activity. Further details: species or system Hepatitis C virus subtype 1b. The procedure, abridged:
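Recombinant NS3/4A protease was expressed in and purified from E. coli. Inhibition was measured by a time-resolved, internally quenched fluorescence assay at low enzyme concentration. Kis were reported.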

The subject of data set [3] is Hepatitis C virus. The data set can be described thus: Antiviral activity against Hepatitis C virus containing NS3/4a ps37 sequence by transient cell-base protease activity. The data set is classed as functional, organism-based, Hepacivirus hominis. In outline:
as §1

Data set [4] can be described thus: Cmax in rhesus monkey at 5 mg/kg, po by LC/MS/MS analysis. The data set is classed as ADME, organism-based, Macaca mulatta. The arrangement: dose 5 mg/kg, route oral. As to conditions: in vivo. In outline:
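Dosed orally as a solution in polyethylene glycol 400 (2.0 ml/kg), with n = 3. EDTA plasma was centrifuged off and held at −70°C. Drug levels were determined by LC/MS/MS following protein precipitation.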

Regarding `CC[C@@H]1C[C@]1(NC(=O)[C@@H]1C[C@@H]2CN1C(=O)[C@H](C(C)(C)C)NC(=O)OCC(C)(C)CCCCc1cccc3c1CN(C3)C(=O)O2)C(=O)NS(=O)(=O)C1CC1` [VANIPREVIR], the EC50 was found to be 9.5 nM in the data set on Hepatitis C virus [1] and 6.5 nM in the data set with Hepatitis C virus [3]. This compound returned a Ki in the data set with Hepatitis C virus [2] of 0.06 nM. Further, the maximum concentration (Cmax) in data set [4] was 10 nM.
